Laboratory results reported in ChEMBL document CHEMBL4052637, “Discovery and Characterization of R/S-N-3-Cyanophenyl-N'-(6-tert-butoxycarbonylamino-3,4-dihydro-2,2-dimethyl-2H-1-benzopyran-4-yl)urea, a New Histone Deacetylase Class III Inhibitor Exerting Antiproliferative Activity against Cancer Cell Lines” (J Med Chem, 2017).
The source made the active and inactive calls. The calls are words filed in the database; no cut-off is given here.

Columns and labels:
U-373MG ATCC = test: Cell cycle arrest in human U373 cells assessed as accumulation at sub-G1 phase at 2 uM after 24 to 48 hrs by propidium iodide staining-based flow cytometry; assay type: functional
In short: (§1)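 Cells were exposed to compound at the IC50 for each line from the 72 h MTT assay, or to a reference HDAC inhibitor at 2 μM. Cell cycle distribution was analyzed after 24 and 48 h. Results are mean ± SD of three independent experiments, with p values against control cells.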

[1] = molecular target: T1, NAD-dependent protein deacetylase sirtuin-1 (Homo sapiens) (UniProt Q96EB6); test: Inhibition of SIRT1 in human Hs683 cells assessed as increase of histone H4 acetylation at 2 uM after 8 hrs by Western blotting method relative to control; assay type: cell-based
T1 sequence (whole entry): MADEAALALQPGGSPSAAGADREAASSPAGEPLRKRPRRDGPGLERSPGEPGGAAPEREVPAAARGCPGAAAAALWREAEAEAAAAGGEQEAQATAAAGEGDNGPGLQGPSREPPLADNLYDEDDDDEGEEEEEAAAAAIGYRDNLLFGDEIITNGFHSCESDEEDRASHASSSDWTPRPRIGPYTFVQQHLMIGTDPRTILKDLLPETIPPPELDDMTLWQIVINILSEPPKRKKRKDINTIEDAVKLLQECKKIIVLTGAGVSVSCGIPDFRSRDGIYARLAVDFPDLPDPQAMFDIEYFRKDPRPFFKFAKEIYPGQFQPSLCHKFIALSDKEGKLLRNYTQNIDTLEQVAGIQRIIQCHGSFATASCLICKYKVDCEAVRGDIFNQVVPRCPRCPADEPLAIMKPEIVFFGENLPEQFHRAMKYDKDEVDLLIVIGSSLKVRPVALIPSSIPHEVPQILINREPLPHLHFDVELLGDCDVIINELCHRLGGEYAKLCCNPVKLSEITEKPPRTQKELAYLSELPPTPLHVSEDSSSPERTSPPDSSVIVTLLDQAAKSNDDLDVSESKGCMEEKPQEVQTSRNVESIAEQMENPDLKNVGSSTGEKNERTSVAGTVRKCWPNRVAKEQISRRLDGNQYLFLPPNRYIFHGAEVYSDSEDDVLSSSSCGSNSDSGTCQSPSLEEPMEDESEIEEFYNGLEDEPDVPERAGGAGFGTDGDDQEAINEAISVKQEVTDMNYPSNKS

[2] = molecular target: T1, NAD-dependent protein deacetylase sirtuin-1 (Homo sapiens); test: Inhibition of SIRT1 in human U373 cells assessed as increase of histone H4 acetylation at 2 uM after 8 hrs by Western blotting method relative to control; assay type: cell-based
[3] = molecular target: T2, NAD-dependent protein deacetylase sirtuin-2 (Homo sapiens) (UniProt Q8IXJ6); test: Inhibition of SIRT2 in human U373 cells assessed as increase of alpha-tubulin acetylation at 2 uM after 8 hrs by Western blotting method relative to control; assay type: cell-based
T2 sequence (whole entry): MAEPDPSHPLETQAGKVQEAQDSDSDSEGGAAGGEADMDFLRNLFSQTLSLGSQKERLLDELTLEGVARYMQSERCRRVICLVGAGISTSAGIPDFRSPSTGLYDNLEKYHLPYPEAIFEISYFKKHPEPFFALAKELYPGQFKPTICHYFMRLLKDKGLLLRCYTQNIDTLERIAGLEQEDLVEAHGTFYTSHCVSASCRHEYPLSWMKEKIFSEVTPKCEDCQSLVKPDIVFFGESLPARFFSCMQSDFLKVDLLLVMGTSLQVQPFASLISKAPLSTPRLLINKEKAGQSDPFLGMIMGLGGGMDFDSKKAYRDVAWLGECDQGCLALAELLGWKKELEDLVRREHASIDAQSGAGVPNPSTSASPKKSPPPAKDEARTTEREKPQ

[4] = molecular target: T2, NAD-dependent protein deacetylase sirtuin-2 (Homo sapiens); test: Inhibition of SIRT2 in human Hs683 cells assessed as increase of alpha-tubulin acetylation at 2 uM after 8 hrs by Western blotting method relative to control; assay type: cell-based
Hs 683 [5] = test: Cell cycle arrest in human Hs683 cells assessed as accumulation at sub-G1 phase at 2 uM after 24 to 48 hrs by propidium iodide staining-based flow cytometry; assay type: functional; in short: as §1
Hs 683 [6] = test: Cell cycle arrest in human Hs683 cells assessed as accumulation at G1 phase at 2 uM after 24 to 48 hrs by propidium iodide staining-based flow cytometry; assay type: functional; in short: as §1

fold change (FC) [1]: 12.6 | fold change (FC) [2]: 7.9 | fold change (FC) [3]: 18.6 | fold change (FC) [4]: 18.7
SMILES: O=C(CCCCCCC(=O)Nc1ccccc1)NO
Activity (U-373MG ATCC): Active | Activity (Hs 683 [5]): Active | Activity (Hs 683 [6]): Active
